NOD2 RIPK2 PPI – inhibitors of human NOD2-RIPK2 interaction; O43353; CHO BLA complementation NOD2-RIPK2, CCF4 ratio; inhibition, % at 4.98 µM; 360,000 compounds, 0.38% hits; AID 624267; in the data active = inhibition above about 21%;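 also: 0% = vehicle only and 100% = reference blocker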
Target sequence (O43353 whole entry, looked up): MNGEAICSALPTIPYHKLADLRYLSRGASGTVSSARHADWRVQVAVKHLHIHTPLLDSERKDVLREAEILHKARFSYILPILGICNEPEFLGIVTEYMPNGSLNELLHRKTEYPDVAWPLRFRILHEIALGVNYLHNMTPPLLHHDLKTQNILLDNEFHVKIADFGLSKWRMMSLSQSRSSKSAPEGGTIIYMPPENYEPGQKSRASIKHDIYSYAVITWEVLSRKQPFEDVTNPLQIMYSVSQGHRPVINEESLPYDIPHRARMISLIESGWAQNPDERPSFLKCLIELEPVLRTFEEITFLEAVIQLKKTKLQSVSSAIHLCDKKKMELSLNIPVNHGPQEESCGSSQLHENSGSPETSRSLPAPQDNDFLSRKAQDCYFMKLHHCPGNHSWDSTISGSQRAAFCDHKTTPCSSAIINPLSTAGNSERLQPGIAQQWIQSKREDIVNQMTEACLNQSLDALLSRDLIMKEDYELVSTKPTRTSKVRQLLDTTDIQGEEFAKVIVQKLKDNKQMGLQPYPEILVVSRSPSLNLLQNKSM
UPR CHOP act – activators of apoptotic arm of unfolded protein response (CHOP); activation, % at 10 µM; 330,000 compounds, 0.34% hits; CHO-CHOP luciferase reporter, UPR activation, luminescence; percent of tunicamycin response over DMSO baseline;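 active = at 10 µM dose, activation of 40% or more, normalized to positive control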;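 also: 100% = tunicamycin at 10 µg/mL and 0% = DMSO alone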
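Dosing – one dose, 10 µM in 0.5% DMSO · System – CHO-CHOP cells, stable luciferase reporter of PERK-eIF2a-CHOP signalling · Input – 500 cells/well · Control set – tunicamycin 10 µg/mL final as positive, DMSO-only wells as negative · Timing – 6 h compound treatment, 37 °C · Measure – % activation vs tunicamycin · Technique – luminescence read with Steady-Glo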
CHOP inhibitor – inhibitors of CHOP induction in ER stress response. CHO-K1 CHOP-promoter luciferase, tunicamycin-induced, 15-18 h. inhibition, % at 10 µM. 220,000 compounds, 3.8% hits. AID 2732;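 active = compounds that reduced the stress-induced luciferase reporter signal by more than about 70% of percent inhibition, limit read from the data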;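 also: 0% = tunicamycin plus vehicle and 100% = wells without tunicamycin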
TLR9-MyD88 inh – inhibitors of human TLR9-MyD88 binding | Q9NR96+Q99836 | CHO BLA complementation TLR9-MyD88, CCF4 FRET ratio | inhibition, % at 4.98 µM | 340,000 compounds, 0.21% hits | AID 504734;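 active = inhibition above the mean over all tested compounds plus 3 SD, cut at about 21% in these data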;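 also: 0% = DMSO only wells and 100% = clavulanate BLA inhibitor control wells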
XBP1 UPR activ – activators of adaptive arm of unfolded protein response (XBP1). CHO-XBP1 luciferase reporter, IRE1-XBP1 UPR activation, luminescence; percent of tunicamycin response, DMSO as zero. AID 463104. activation, % at 20 µM. 330,000 compounds, 0.33% hits;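 active = versus positive control, 20 µM dose yields 30% or more activation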;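 also: 100% = tunicamycin at 10 µg/mL and 0% = DMSO only wells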
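incubation = overnight seeding at 37 °C, 6 h compound treatment at 37 °C | assay system = CHO-XBP1 cells stably carrying IRE1-XBP1-driven luciferase reporter | input = 1000 cells per well | detection = luciferase luminescence | dosing = single point, 20 µM final compound, 1% DMSO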
TLR4-MyD88 BLA – TLR4-MyD88 interaction inhibition in cells; 200,000 compounds, 0.18% hits; O00206+Q99836; inhibition, % at 8.4 µM; HeLa CL3-4 TLR4/MyD88 BLA complementation, FRET ratio; in the data active = inhibition above about 25%;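 also: 0% = vehicle and 100% = reference inhibitor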
CHOP UPR conf – apoptotic UPR (CHOP) activation, confirmed | activation, % at 10 µM | 1,000 compounds, 64% hits | CHO-CHOP cells, CHOP-luciferase reporter luminescence; percent of tunicamycin response, DMSO as zero | shares compounds with UPR CHOP act; in the data active = activation above about 33%;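 also: 0% = DMSO wells and 100% = tunicamycin 10 µg/mL wells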
Active calls of the source: *; · = no result given. The sample as a whole holds a higher share of hits than the screen did.

SMILES | NOD2 RIPK2 PPI | UPR CHOP act | CHOP inhibitor | TLR9-MyD88 inh | XBP1 UPR activ | TLR4-MyD88 BLA | CHOP UPR conf
O=C(/C=C/c1ccc(O)c(O)c1)OCCc1ccccc1 | 11 | 52* | -17 | 10 | 6 | · | 145*
O=C(/C=C/c1cccnc1)c1ccc(NC(=O)c2cccc(Br)c2)cc1 | 15 | 91* | -47 | 0 | 10 | 0 | 197*
O=C(NC1CCCC1)C(c1ccc(F)cc1)N(Cc1ccc(Cl)cc1)C(=O)CCl (configuration not stated) | 1 | 149* | 106* | 0 | 2 | -1 | 70*
Cc1sc2ncnc(N3CCCC(C)C3)c2c1C (configuration not stated) | 1 | -1 | 37 | 1 | -1 | -2 | ·
c1ccc(OC2CCCCC2N2CCOCC2)cc1 (configuration not stated) | 0 | · | · | 4 | · | · | ·
O=C(N/N=C/c1cccc2cccnc12)c1ccccc1O | 17 | 347* | 46 | 11 | 3 | · | 559*
COc1ccc(OC)c(NC(=O)c2c(NC(=O)CNCc3ccco3)sc3c2CCC3)c1 | -5 | 1 | -24 | 0 | 5 | 2 | ·
O=C(O)COn1c(-c2ccc(Cl)cc2)nc2ccc(Cl)cc21 | 3 | 3 | -7 | -2 | 4 | 12 | ·
Cn1c(=O)c2c(-c3ccccc3)n(-c3ccccc3Br)cc2n(C)c1=O | 7 | · | · | · | · | · | ·
O=C(CN1C(=O)NC(c2ccccc2)(c2ccccc2)C1=O)NCc1ccc(F)cc1 | -12 | -2 | · | 2 | -2 | · | ·
Oc1c(C(c2ccccc2Cl)N2CCCC2)ccc2cccnc12 (configuration not stated) | -2 | 106* | 102* | 2 | 25 | -4 | 132*
Cc1oc2c(O)c(O)ccc2c(=O)c1-c1cnn(-c2ccccc2)c1 | -1 | 114* | -59 | 4 | 6 | -4 | 14
O=C(Oc1ccccc1/C=C\C(=O)c1cc2ccccc2o1)c1ccccc1 | -4 | 73* | -37 | -7 | 27 | 7 | 244*
C=C(C)COc1ccc2c(C)c(C)c(=O)oc2c1OCC(=C)C | -9 | -2 | 66 | 6 | -7 | 2 | ·
CN(C)CCNc1ncnc2c1ncn2[C@H]1CN(Cc2ccco2)C[C@@H](CO)O1 | -2 | · | · | · | · | · | ·
CCOC(=O)Cc1csc(NC(=O)Nc2ccc(OC(F)(F)F)cc2)n1 | -11 | 7 | 39 | 2 | 2 | · | ·
CCCN1C/C(=C/c2ccc3c(c2)OCO3)C(=O)/C(=C/c2ccc3c(c2)OCO3)C1 | -2 | 55* | 97* | 4 | 6 | -7 | 115*
COc1ccc(C(c2c(C)[nH]n(C(N)=S)c2=O)C(C#N)C#N)cc1 (configuration not stated) | -5 | 62* | -59 | 7 | 2 | -4 | 56*
Cc1cc(NC(=O)c2ccccc2)nc2c1c(=O)oc1ccccc12 | -1 | 1 | 9 | 1 | -5 | 1 | ·
Oc1ccc(/C=N/Nc2ccnc3cc(Cl)ccc23)cc1O | 4 | 193* | 43 | 1 | 20 | · | 151*
CC1=C(C(=O)N(C(C)C)C(C)C)CC(CC(=O)NC2CC2)C(=O)N1Cc1ccccc1 (configuration not stated) | -17 | · | · | · | · | · | ·
O=C(CSc1ccc2ccccc2c1)NCCc1ccc(O)c(O)c1 | 4 | 55* | -113 | 6 | 11 | 1 | 46*
NC(=O)C1CCN(C2=C(Cl)C(=O)c3ccccc3C2=O)CC1 | 6 | 394* | -183 | 3 | 4 | 7 | -10
CCN(C)C1CN(Cc2cn(Cc3ccc(Cl)cc3)nn2)S(=O)(=O)C1 (configuration not stated) | -1 | · | · | · | · | · | ·
Cc1c(C(=O)N2CCC2(C)C(=O)O)oc2ccccc12 (configuration not stated) | -13 | · | · | · | · | · | ·
C/C(CC1CC2=C(CC1(C)C)C(C)(C)CCC2)=N\NC(N)=S (configuration not stated) | 3 | 57* | -62 | -2 | 25 | -1 | 27
COc1ccc2c(c1)CCc1c(C(=O)NCCc3ccc(OC)c(OC)c3)noc1-2 | -18 | 0 | 3 | -4 | -2 | 16 | ·
COc1ccccc1OCCN1CSC(=S)N(C)C1 | -11 | 82* | 29 | -14 | -3 | -3 | 28
Cc1ccc(NC(=O)CN2C(=O)NC(C)(C3CC3)C2=O)c(C)c1 (configuration not stated) | -10 | 70* | · | -12 | -2 | · | -1

Screening data (PubChem)
